We go through 21 compounds from ChEMBL document CHEMBL1165850, “Synthesis, biological evaluation and molecular docking of novel series of spiro [(2H,3H) quinazoline-2,1'- cyclohexan]-4(1H)-one derivatives as anti-inflammatory and analgesic agents” (Eur J Med Chem, 2010).

Data set [1] has as its system Rattus norvegicus. As to the kind of experiment: Antiinflammatory activity in rat assessed as reduction in carrageenan-induced paw edema at 9 mg/kg, ip administered 1 hr before carrageenan challenge measured after 1 hr. Set-up: unit not given here. The conditions noted are these: route intraperitoneal. In kind it is functional. An outline of the steps: (§1)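 Adult rats of either sex (150–200 g), randomly grouped. Compounds were dissolved in DMSO and given i.p. at 9 mg/kg; indomethacin was given at 10 mg/kg; controls received DMSO i.p. Dosing was 1 h before 100 ul of 1% carrageenan in saline injected subplantar into the right hind paw. Paw volume was measured by planimeter before and at 1, 2, 3 and 4 h. Values are mean ± S.E., analysed by one-way ANOVA with LSD.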
In general terms: The carrageenan paw model is a standard test of acute inflammation.

Data set [2] deals with Rattus norvegicus. The data set is described as follows: Antiinflammatory activity in rat assessed as reduction in carrageenan-induced paw edema at 9 mg/kg, ip administered 1 hr before carrageenan challenge measured after 2 hrs. In kind it is functional. Set-up: unit not given here. The conditions noted are these: route intraperitoneal. The gist of the method:
as §1

The test system of data set [3] is Rattus norvegicus. The data set is described as follows: Antiinflammatory activity in rat assessed as reduction in carrageenan-induced paw edema at 9 mg/kg, ip administered 1 hr before carrageenan challenge measured after 3 hrs. Set-up: unit not given here. The conditions noted are these: route intraperitoneal. In kind it is functional. An outline of the steps:
as §1

For data set [4], the system named is Mus musculus. The data set is described as follows: Analgesic activity in mouse assessed as reaction time administered 1 hr before test measured after 1 hr by hot plate test. In kind it is functional. The gist of the method: (§2)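 Hot-plate test in adult mice (20–25 g), plate at 52 °C (±0.1 °C). Vehicle, compounds or tramadol (20 mg/Kg b wt) were given 60 min before testing. Latency to lick a hind paw or jump was recorded before dosing and at 1 and 2 h after. Values are mean ± S.E. of six animals per group, with Dunnett's test against control.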
(In hot-plate and tail-flick tests a longer latency is read as antinociception.)

Data set [5] relates to Mus musculus. The data set is described as follows: Analgesic activity in mouse assessed as reaction time administered 1 hr before test measured after 2 hrs by hot plate test. The class given is functional. An outline of the steps: as §2
Data set [6] has as its system Rattus norvegicus. As to the kind of experiment: Gastrointestinal toxicity in Wistar rat assessed as ulcerogenic effect at 9 mg/kg, po after 7 hrs. The class given is organism-based. Set-up: dose 9 mg/kg, route oral. The conditions noted are these: in vivo. The gist of the method: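 Male Wistar rats, 150–175 g, groups of 5, fasted 48 h, then given 9 mg/kg orally as an aqueous suspension (10 mL/kg). Killed 7 h later. Stomachs were opened along the greater curvature and inspected for irritation, scored as number of ulcers, ulcer severity and number of rats with ulcers per 5. Ethanol control, indomethacin reference. Reported as mean ± S.E.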

Data set [7] deals with Mus musculus. The data set is described as follows: Analgesic activity in mouse assessed as reaction time at 20 mg/kg administered 1 hr before test measured after 1 hr by hot plate test. The class given is functional. An outline of the steps: as §2
Data set [8] concerns Mus musculus. As to the kind of experiment: Analgesic activity in mouse assessed as reaction time at 20 mg/kg administered 1 hr before test measured after 2 hrs by hot plate test. The class given is functional. The gist of the method: as §2

With `CN(C)c1ccc(C2CC(c3ccc(N4C(=O)c5ccccc5NC45CCCCC5)cc3)=NN2c2ccccc2)cc1` (centres undefined), the Activity with Rattus norvegicus [1] is recorded as 57.9; in the data set on Rattus norvegicus [2], 65.4; in the data set on Rattus norvegicus [3], 66.4. In addition, the Time in the data set on Mus musculus [4] amounted to 15 s; in the data set with Mus musculus [5], 20.5 s. Moreover, in the data set on Rattus norvegicus [6], the UI was determined as 10.4.

With `O=C1c2ccccc2NC2(CCCCC2)N1c1ccc(C2=NN(c3ccccc3)C(c3ccco3)C2)cc1` (centres undefined), the Activity in the data set with Rattus norvegicus [1] is listed as 52.2; in the data set with Rattus norvegicus [2], 79.1; in the data set with Rattus norvegicus [3], 82.5. The Time in the data set on Mus musculus [4] amounted to 9.2 s; in the data set with Mus musculus [5], 10.9 s.

In the case of `CCOC(=O)c1ccc(N2C(=O)c3ccccc3NC23CCCCC3)cc1`, the Activity is given as 44.2 in the data set with Rattus norvegicus [1], 59.6 with Rattus norvegicus [2] and 67.8 in the data set on Rattus norvegicus [3]. For the same compound, the Time in the data set on Mus musculus [4] was found to be 12 s; with Mus musculus [5], 14.6 s.

In the case of `COc1ccc(/C=N/NC(=O)c2ccc(N3C(=O)c4ccccc4NC34CCCCC4)cc2)cc1`, the Activity was 72.4 with Rattus norvegicus [1], 88 in the data set on Rattus norvegicus [2] and 88.7 with Rattus norvegicus [3]. For the same compound, the Time in the data set on Mus musculus [4] is 13.3 s; in the data set with Mus musculus [5], 16.9 s.

With `O=C(NN1C(=O)CN(C2CCCCC2)C1=S)c1ccc(N2C(=O)c3ccccc3NC23CCCCC3)cc1`, the Activity with Rattus norvegicus [1] is on record as 54.9; in the data set on Rattus norvegicus [2], 66.7; with Rattus norvegicus [3], 77.2. The Time was 8.9 s with Mus musculus [4] and 13 s with Mus musculus [5].

Take `NNC(=O)c1ccc(N2C(=O)c3ccccc3NC23CCCCC3)cc1`: the Activity in the data set with Rattus norvegicus [1] was determined as 57.5; with Rattus norvegicus [2] it was 85.7; with Rattus norvegicus [3] it was 82.1. In addition, the Time is on record as 9.4 s in the data set with Mus musculus [4] and 17 s with Mus musculus [5].

`NS(=O)(=O)c1ccc(N2C(=O)c3ccccc3NC23CCCCC3)cc1`: the Activity is on record as 57.7 in the data set with Rattus norvegicus [1], 78.9 in the data set on Rattus norvegicus [2] and 87.7 with Rattus norvegicus [3]. Moreover, the Time in the data set on Mus musculus [4] is reported as 9.5 s; in the data set on Mus musculus [5], 17.5 s.

Take `O=C1c2ccccc2NC2(CCCCC2)N1c1ccc(S(=O)(=O)Nc2ncccn2)cc1`: the Activity in the data set with Rattus norvegicus [1] is given as 60.4; with Rattus norvegicus [2] it was 74.1; with Rattus norvegicus [3] it was 80.1. Further, the figures for the Time with Mus musculus [4] and in the data set with Mus musculus [5] were 19.8 s and 21.6 s, respectively. The UI with Rattus norvegicus [6] came out at 0.6.

As to `CCC(=S)NS(=O)(=O)c1ccc(N2C(=O)c3ccccc3NC23CCCCC3)cc1`, the Activity with Rattus norvegicus [1] is recorded as 67.5; in the data set with Rattus norvegicus [2], 83.4; in the data set with Rattus norvegicus [3], 88.6. Moreover, the Time in the data set on Mus musculus [4] was 11 s; with Mus musculus [5] it was 19.1 s.

For `N#Cc1c(-c2ccc(F)cc2)cc(-c2ccc(N3C(=O)c4ccccc4NC34CCCCC4)cc2)[nH]c1=O`, the Activity in the data set with Rattus norvegicus [1] is listed as 85.4; with Rattus norvegicus [2] it was 74.6; in the data set on Rattus norvegicus [3], 88. For the same compound, the Time is on record as 11.8 s in the data set with Mus musculus [4] and 13.5 s in the data set on Mus musculus [5].

As to `N#Cc1c(-c2ccccc2O)cc(-c2ccc(N3C(=O)c4ccccc4NC34CCCCC4)cc2)[nH]c1=O`, the Activity in the data set with Rattus norvegicus [1] is reported as 49.4; in the data set on Rattus norvegicus [2], 71.8; in the data set on Rattus norvegicus [3], 76.4. The results for the Time with Mus musculus [4] and with Mus musculus [5] were 24.9 s and 19.4 s, respectively. Besides, the UI in the data set with Rattus norvegicus [6] was 0.

Take `O=C(NN1C(=O)CSC1c1cccs1)c1ccc(N2C(=O)c3ccccc3NC23CCCCC3)cc1` (centres undefined): the Activity in the data set on Rattus norvegicus [1] amounted to 56.2; with Rattus norvegicus [2], 65.1; in the data set with Rattus norvegicus [3], 55.9. In addition, the Time in the data set with Mus musculus [4] is 21 s; in the data set on Mus musculus [5] it was 18.4 s. Moreover, the UI with Rattus norvegicus [6] is listed as 0.4.

Turning to `O=C(NNC(=S)NC1CCCCC1)c1ccc(N2C(=O)c3ccccc3NC23CCCCC3)cc1`, the figures for the Activity in the data set on Rattus norvegicus [1], in the data set on Rattus norvegicus [2] and with Rattus norvegicus [3] were 65.1, 82.1 and 83.9, respectively. Moreover, the Time with Mus musculus [4] is reported as 9.3 s; with Mus musculus [5], 17.2 s.

Take `N#Cc1c(-c2ccccc2O)cc(-c2ccc(N3C(=O)c4ccccc4NC34CCCCC4)cc2)[nH]c1=N`: the Activity in the data set with Rattus norvegicus [1] amounted to 61; in the data set on Rattus norvegicus [2], 66.6; with Rattus norvegicus [3], 68.6. The Time came out at 14.6 s in the data set on Mus musculus [4] and 18.4 s with Mus musculus [5]. Also, in the data set on Rattus norvegicus [6], the UI was determined as 2.

As to `O=C(/C=C/c1ccco1)c1ccc(N2C(=O)c3ccccc3NC23CCCCC3)cc1`, the Activity in the data set on Rattus norvegicus [1] is 60.4; with Rattus norvegicus [2], 93.8; in the data set on Rattus norvegicus [3], 94.8. Moreover, the figures for the Time in the data set on Mus musculus [4] and in the data set on Mus musculus [5] were 9.6 s and 17.1 s, respectively.

Regarding `O=C(NN1C(=O)CC(=O)N(C2CCCCC2)C1=S)c1ccc(N2C(=O)c3ccccc3NC23CCCCC3)cc1`, the Activity is 61.7 in the data set with Rattus norvegicus [1], 79.3 with Rattus norvegicus [2] and 85.1 in the data set with Rattus norvegicus [3]. The Time is 9.4 s in the data set on Mus musculus [4] and 17.1 s with Mus musculus [5].

Take `CC(=O)N1N=C(c2ccc(N3C(=O)c4ccccc4NC34CCCCC4)cc2)CC1c1ccco1` (centres undefined): the values for the Activity in the data set with Rattus norvegicus [1], in the data set on Rattus norvegicus [2] and in the data set with Rattus norvegicus [3] were 49.9, 88.7 and 83.5, respectively. Moreover, the Time in the data set with Mus musculus [4] amounted to 9.5 s; in the data set with Mus musculus [5], 17 s.

As to `N#Cc1c(-c2ccc(F)cc2)cc(-c2ccc(N3C(=O)c4ccccc4NC34CCCCC4)cc2)[nH]c1=N`, the Activity in the data set with Rattus norvegicus [1] worked out at 66.4; in the data set on Rattus norvegicus [2], 78.2; with Rattus norvegicus [3] it was 81.3. Moreover, the figures for the Time with Mus musculus [4] and in the data set with Mus musculus [5] were 24.1 s and 17.8 s, respectively. Besides, the UI with Rattus norvegicus [6] is recorded as 3.2.

With `CC(=O)c1ccc(N2C(=O)c3ccccc3NC23CCCCC3)cc1`, the results for the Activity in the data set with Rattus norvegicus [1], in the data set on Rattus norvegicus [2] and in the data set on Rattus norvegicus [3] were 54.6, 80.9 and 81.5, respectively. Further, the values for the Time in the data set on Mus musculus [4] and in the data set with Mus musculus [5] were 9.1 s and 17 s, respectively.

With `COc1ccc2c(c1)c(CC(=O)O)c(C)n2C(=O)c1ccc(Cl)cc1` [INDOMETHACIN], in the data set with Rattus norvegicus [6], the UI was found to be 9.8.

Take `COc1cccc(C2(O)CCCCC2CN(C)C)c1` (centres undefined) [TRAMADOL]: the Time with Mus musculus [7] worked out at 17.6 s; in the data set with Mus musculus [8] it was 18.2 s.
